The nature of the series: Toxicity liver stage against HepG2, at 10uM. The series is classed as cell-based. Set-up: test concentration 10 uM, cell line HepG2-A16-CD81EGFP. The settings on record: human, HepG2-A16-CD81EGFP cells; read-out: INHIBITION
In a few lines: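 Uninfected HepG2-A16-CD81EGFP cells, 3 × 10^3 per well, 1536-well, plated on prespotted compound at 10 μM final, parasite-free screening media added to match infected plates; puromycin 10 μM positive, DMSO 0.5% negative; run in parallel with 48 h PbLuc assay at 37 °C, 5% CO2; viability by CellTiter-Glo luminescence, normalized to controls.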
Take `CCN1CCN(CCNC(=O)c2ccn(-c3ccc(F)cc3)n2)CC1`: the cytotoxicity at 10 µM was -26.2%.
Under `CN1CC(Nc2ccc(Br)cc2C#N)CCC1=O` (configuration not stated) stands 8.25%; under `COCCCC1CCCN(Cc2c(C)ccc3ncccc23)C1` (configuration not stated), -136%; under `Cn1c2c(ccc1=O)CC(NC(=O)c1ccsc1)CC2` (configuration not stated), -1.87%.
Take `CCSC(C)C(=O)N1CCC(c2nn(C)c(=O)n2-c2ccccc2)CC1` (configuration not stated): the cytotoxicity at 10 µM came out at 0.299%.
Under `CS(=O)(=O)NC[C@]12COC[C@H]1CN(C(=O)c1ccoc1)C2` stands 4.34%.
Under `CCc1cnc(N2C[C@H]3CCCC(N(C)Cc4ccccn4)[C@H]3C2)nc1` (some centres not stated) stands -114%; under `Cc1ccc(C)c(NC(=O)c2n[nH]c(-n3cnnc3)n2)c1`, 3.43%; under `CCc1cnc(CN(C)C(C)C(=O)N2CCc3ccccc3C2)s1` (configuration not stated), 7.2%.
Under `Cn1ncc(N2CCC(CNC3CC(C)(C)CC(C)(C)C3)C2)cc1=O` (configuration not stated) stands -10.4%; under `CCN(CC)c1ncccc1CNCc1cc2ccccc2s1`, 4.43%; under `Cc1cnn(CC2CCCCN2C(=O)Cn2nc(C)c(Cl)c2C)c1` (configuration not stated), -6.24%.
As to `O=C(NCCCn1cncn1)N1CCCC(N2CCCC2)C1` (configuration not stated), the cytotoxicity at 10 µM is -2.66%.
Under `CC1CN(C(=O)c2sccc2Br)CCO1` (configuration not stated) stands 5.15%; under `CCOCCC(=O)N1CCCC(c2cc(C(F)(F)F)[nH]n2)C1` (configuration not stated), -0.819%.
Under `CC(O)CNC(=O)NCc1ccc(N2CCNC(=O)C2)cc1` (configuration not stated) stands -7.23%; under `Cc1ccc(-c2ccc(CC3NCCN(C)C3=O)cc2)cc1` (configuration not stated), -25%.
The result for `O=C(Nc1ccnn1Cc1ccc(Cl)cc1)C1CCS(=O)(=O)C1` (configuration not stated) reads 10.9%; that for `Cc1cc(C(=O)N2CCC(N3CCNC3=O)CC2)nn1C(C)(C)C`, 5.56%.
Regarding `Cc1cn2nc(N3CCCC3C(=O)N3CCN(C)CC3)sc2n1` (configuration not stated), the cytotoxicity at 10 µM was -12.6%.
For the molecule `Cc1nc2c(C)cccc2cc1C(=O)N1CCC2(CCNCC2)CC1`, the cytotoxicity at 10 µM was -8.37%.
Take `Cc1cc(N2CCC(c3ncc[nH]3)CC2)c2ccccc2n1`: the cytotoxicity at 10 µM was -9.74%.
With `O=S(=O)(Cc1cccc(Cl)c1)CC(O)Cn1cccn1` (configuration not stated), the cytotoxicity at 10 µM was -12.5%.
Under `CN(CCC1CCOCC1)[C@@H]1c2ccccc2C2(CCNCC2)[C@H]1O` stands -3.23%; under `CSc1nc(C2CC2)nc(C)c1C(=O)NCc1cc(C)on1`, -11.7%.
Turning to `Cc1noc(COCC(=O)Nc2ncccc2Br)n1`, the cytotoxicity at 10 µM was found to be 2.13%.
As to `Cc1csc(C(C)(C)NCCOc2ccc(CC#N)cc2)n1`, the cytotoxicity at 10 µM was 1.74%.
With `COc1ccc(-c2cccc(-c3ccn(CCN(C)C)n3)c2)nn1`, the cytotoxicity at 10 µM is -1.39%.
Under `CC(NCc1ccsc1)c1ccc2c(c1)NC(=O)CO2` (configuration not stated) stands -7.6%; under `CNC(=O)N(Cc1c(F)cccc1F)C1CCCC1`, 8.23%.
The result for `CC(C)NC(=O)N1CCCC(c2nnc(CN3CCOCC3)n2C)C1` (configuration not stated) reads -0.392%; that for `COC(=O)NCC(=O)N1CCCC(c2ncc[nH]2)C1` (configuration not stated), 2.42%.
The result for `Cc1cc(-c2nn(C)c(Cl)c2CN2CCCCC(N)C2)no1` (configuration not stated) reads -2.1%; that for `O=C(NC1CCCN(c2ccccn2)C1)C1(c2ccccc2F)CC1` (configuration not stated), 7.79%; that for `CCSc1ccc(NC(=O)NC2CCc3[nH]ncc3C2)cn1` (configuration not stated), -3.27%.
Regarding `O=C(O)[C@@H]1CN(CCOCCO)C[C@H]1c1ccccc1`, the cytotoxicity at 10 µM is -2.33%.
Under `O=c1[nH]cnc2[nH]c(N3CCCCC3)nc12` stands 3.03%; under `CCN(CC)C(=O)[C@@H]1C[C@H](n2cc(-c3cccc(OC)c3)nn2)CN1`, 12.4%.
The result for `CC(C)c1nc(C2CCCN2CC(=O)Nc2nncs2)no1` (configuration not stated) reads -3.13%; that for `Cc1cccnc1CC(C)N(C)Cc1cccs1` (configuration not stated), -12.4%.
Under `Nc1nccc(-c2c[nH]nc2C2CCCCC2)n1` stands 36.5%; under `COCCOc1ccnc(-c2noc([C@@H]3CCCN3CC3CC3)n2)c1`, -4.55%; under `Cc1ccc(C2CSCCN2C(=O)c2cc(C(N)=O)cs2)o1` (configuration not stated), 5.48%.
On to `CCCOc1ccc(Cl)cc1NC(=O)NCCC(=O)N(C)C`, for which the cytotoxicity at 10 µM is -0.734%.
Under `CNC(=O)CCc1cc(C2CCN(c3cnccn3)CC2)nc(C)n1` stands -4.65%.
On to `CN(C)Cc1nn(C)c2c1CN(C(=O)c1cccc(C#N)c1)C2`, for which the cytotoxicity at 10 µM is 7.38%.
Turning to `Cc1cc(NC(=O)NC2CCN(C(C)C)CC2)c2ncccc2c1`, the cytotoxicity at 10 µM is 9.67%.
The result for `Cc1cc(C(=O)NCc2ccnc(N3CCN(C)CC3)c2)c(C)s1` reads -10.7%; that for `Cc1nc(-c2cccs2)ccc1C(=O)N1CCN(CCO)CC1`, -56%; that for `CNC(=O)C(NC(=O)CCc1cccc(OC2CCCC2)c1)C(C)C` (configuration not stated), 10.9%.
The result for `CC(C(=O)N1CCCC1)n1nc(-c2cccs2)cc(N)c1=O` (configuration not stated) reads 6.66%; that for `O=C(O)C(c1cccc2c1OCC2)N1CCC(N2CCSCC2)CC1` (configuration not stated), 6.14%.
The result for `N#Cc1cccc(N2CC3(CCN(C(=O)C4CC=CC4)C3)CC2=O)c1` (configuration not stated) reads 1.77%; that for `Cc1ncnc2c1CCN(c1cc(C(F)(F)F)ncn1)CC2`, -2.96%.
Turning to `c1ccc(-c2cnc(CNC3CCCN(c4cccnn4)C3)o2)cc1` (configuration not stated), the cytotoxicity at 10 µM worked out at 0.993%.
Under `Cc1nc(CN(C)C2CCN(Cc3cccc4cccnc34)C2)no1` (configuration not stated) stands -11.5%; under `CN1CCN(CC2CC2)C(=O)C12CCN(c1nccs1)CC2`, -6.01%.
The result for `Cc1ccc2c(c1)C(N1CCOCC1)CC21CCNCC1` (configuration not stated) reads -116%; that for `O=C(Nc1ccc(-c2cnc(NCCO)nc2)cc1)[C@@H]1CCCCN1`, -5.08%; that for `O=C(NCCN1CCCC1)c1nc2c(o1)CN(C(=O)c1cccnc1)C2`, -1.08%.
Under `Cc1ccc(OCC(=O)NCC(F)(F)F)nc1` stands 0.84%.
As to `CCCc1nc(C)cc(N2CCNC(C(=O)NC3CC3)C2)n1` (configuration not stated), the cytotoxicity at 10 µM was -56.5%.
For `Cc1cnn(C2CN(Cc3nc(-c4cccnc4)no3)C2)c1`, the cytotoxicity at 10 µM was 3.03%.
On to `Cn1cc(C2CCCN2C(=O)COCCc2ccccc2)cn1` (configuration not stated), for which the cytotoxicity at 10 µM was -2.87%.
Under `O=C1N(Cc2ccncc2)CCC12CCCN(c1ncc(F)cn1)C2` (configuration not stated) stands -7.38%.
Under `COC(=O)c1cc(C2CC2)nc2c(Cl)cnn12` stands 14.7%; under `COc1ccc(C(=O)Cn2cnnc2[S+](C)[O-])cc1Cl` (configuration not stated), -8.17%; under `CCOc1ccc(CN2C(=O)CC(CC)(CC)C2=O)nc1`, 5.73%.
`Cc1oncc1C(=O)N[C@@H]1CN(C2CCC2)C[C@@H]2CCCO[C@@H]21`: the cytotoxicity at 10 µM is -109%.
The result for `O=C(COc1ccc2c(c1)CCC2)NS(=O)(=O)c1cncc(Br)c1` reads -5.82%; that for `Cc1noc(C)c1CC(=O)N1CC[C@@](C)(O)[C@H](Oc2ccccc2)C1`, 0.935%; that for `N#Cc1c(Cl)nsc1NCc1ccnc(OCC(F)(F)F)c1`, 12.5%.

Values taken from ChEMBL document CHEMBL4513216, “Probing the Open Global Health Chemical Diversity Library for Multistage-Active Starting Points for Next-Generation Antimalarials” (ACS Infect Dis, 2020).
